Test results from publication PMC8075810 (Cell Chemical Biology, 2021).

Columns and labels:
[1] = test system: SCoV2; assay: SCoV2 replication in hACE2-HeLa cells, NP western blot; type: cell-based, SARS-CoV2 (SZ02); conditions: 5 μM, 48 h
[2] = Metabolic stability in mouse liver microsomes; type: in vitro ADME
How it was run: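 It was then split into 7 aliquots, each given NADPH (3 mM solution added) or PBS alone and incubated at 37°C. Samples were diluted 1:1 with water and analysed by LC-MS.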

[3] = test system: hACE2-HeLa cells; assay: Cytotoxicity, CellTiter-Glo viability assay; type: cell-based, Human; conditions: 10 μM, 72 h
How it was run: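 hACE2-HeLa cells grown in DMEM with 10% FBS and penicillin-streptomycin at 37°C, 5% CO2, and passaged before confluency. 2 x 10^3 cells/well were seeded in 384-well format and exposed to test compound at a range of concentrations for 72 h. Viability was read by CellTiter-Glo luminescence.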

[4] = test system: SCoV2; conditions: hACE2-HeLa cells
[5] = test system: NF-κB activation perturbed by SCoV2 PLpro; assay: NF-κB activity luciferase-reporting assay; type: cell-based, Human
[6] = test system: SCoV2; assay: microbe, parasite or virus in culture; conditions: Severe acute respiratory syndrome coronavirus 2, read-out: IC50 (inhibition of SCoV2 replication)
[7] = Stability in mouse plasma; type: in vitro ADME
[8] = test system: 10 DUBs or DUB-like proteases, including USP14 and OTUB1; assay: Inhibitor specificity assay; type: biochemical, Human; conditions: 19 at 10 μM, Ub-Rho substrate

| SMILES | NP level in infected hACE2-HeLa cells [1] | half-life at 1 μM [2] [min] | cytotoxicity (in words) [3] | therapeutic index (CC50/IC50) [4] | inhibition of SCoV2 replication (in words) ([4]; spike immunostaining) | recovery of NF-κB activation level [5] | IC50 [6] [µM] | half-life at 8.35 μM [7] [min] | inhibition of DUBs or DUB-like proteases [8] |
| --- | --- | --- | --- | --- | --- | --- | --- | --- | --- |
| C[C@H](c1cccc2ccccc12)N1CCC(C(=O)NCc2cccc(F)c2)CC1 [Inhibitor 11, (R)-N-(3-fluorobenzyl)-1-(1-(naphthalen-1-yl)ethyl)piperidine-4-carboxamide] | strongest | – | – | – | – | – | – | – | – |
| C[C@H](c1cccc2ccccc12)N1CCC(C(=O)NCc2cc(F)cc(NC(=O)N3CCN(C)CC3)c2)CC1 [Inhibitor 19, (R)-N-(3-fluoro-5-((1-(1-(naphthalen-1-yl)ethyl)piperidine-4-carboxamido)methyl)phenyl)-4-methylpiperazine-1-carboxamide] | – | 28 | neither 17 nor 19 showed detectable cytotoxicity | over 55 | significantly inhibit SCoV2 replication even at 400 nM | significantly recover | 0.182 | > 120 | none of these 10 proteases were significantly inhibited |
